ChEMBL document CHEMBL2086261, “A focused sulfated glycoconjugate Ugi library for probing heparan sulfate-binding angiogenic growth factors” (Bioorg Med Chem Lett, 2012)
pKd: −log10 of the molar value.

Tests used:
[1] = target: Fibroblast growth factor 1 (Homo sapiens, UniProt P05230); experiment: Binding affinity to FGF1 by surface plasmon resonance-based solution affinity assay
How it was run: (§1)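 Dissociation constants (Kd) for ligand binding to FGF-1, FGF-2 and VEGF were determined by an SPR solution affinity assay. Some entries come from a single measurement only.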

[2] = target: T1, Vascular endothelial growth factor A, long form (Homo sapiens, UniProt P15692); experiment: Binding affinity to VEGF by surface plasmon resonance-based solution affinity assay; how it was run: as §1
T1 sequence (P15692 whole entry): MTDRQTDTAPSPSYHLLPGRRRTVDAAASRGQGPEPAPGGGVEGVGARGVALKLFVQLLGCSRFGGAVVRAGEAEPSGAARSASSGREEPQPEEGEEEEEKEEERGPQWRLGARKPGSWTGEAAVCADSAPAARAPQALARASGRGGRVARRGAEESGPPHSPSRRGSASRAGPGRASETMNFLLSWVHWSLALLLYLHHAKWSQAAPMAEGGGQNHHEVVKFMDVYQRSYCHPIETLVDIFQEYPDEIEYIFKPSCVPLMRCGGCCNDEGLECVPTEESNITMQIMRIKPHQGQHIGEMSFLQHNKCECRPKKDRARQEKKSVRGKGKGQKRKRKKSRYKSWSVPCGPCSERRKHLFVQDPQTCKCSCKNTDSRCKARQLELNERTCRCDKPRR

[3] = target: Fibroblast growth factor 2 (Homo sapiens, UniProt P09038); experiment: Binding affinity to FGF2 by surface plasmon resonance-based solution affinity assay; how it was run: as §1
Fibroblast growth factor 2, sequence (P09038 143-288 limits assumed): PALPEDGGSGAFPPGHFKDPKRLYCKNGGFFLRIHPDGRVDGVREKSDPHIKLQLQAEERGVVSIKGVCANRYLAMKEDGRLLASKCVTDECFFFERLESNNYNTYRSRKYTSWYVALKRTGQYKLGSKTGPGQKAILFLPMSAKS

Fibroblast growth factor 1, sequence (P05230 whole entry): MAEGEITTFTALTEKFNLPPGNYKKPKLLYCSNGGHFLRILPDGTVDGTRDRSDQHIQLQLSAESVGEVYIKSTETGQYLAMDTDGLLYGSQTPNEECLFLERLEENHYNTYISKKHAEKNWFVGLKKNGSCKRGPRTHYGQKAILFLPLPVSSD

pKd [1] | pKd [2] | pKd [3] | SMILES
3.71 | 4.12 | 3.32 | CO[C@H]1O[C@H](CNC(=O)CN(C(C)=O)c2ccccc2)[C@@H](OS(=O)(=O)O)[C@H](OS(=O)(=O)O)[C@@H]1OS(=O)(=O)O
3.85 | 4.11 | 3.72 | CO[C@H]1O[C@H](CNC(=O)CN(Cc2ccccc2)C(C)=O)[C@@H](OS(=O)(=O)O)[C@H](OS(=O)(=O)O)[C@@H]1OS(=O)(=O)O
3.65 | 3.96 | 3.17 | CO[C@H]1O[C@H](CNC(=O)CN(CCc2ccccc2)C(C)=O)[C@@H](OS(=O)(=O)O)[C@H](OS(=O)(=O)O)[C@@H]1OS(=O)(=O)O
3.51 | 2.77 | 3.38 | CO[C@H]1O[C@H](CNC(=O)CN(C(C)=O)C2CCCCC2)[C@@H](OS(=O)(=O)O)[C@H](OS(=O)(=O)O)[C@@H]1OS(=O)(=O)O
3.43 | 2.52 | 3.39 | CO[C@H]1O[C@H](CNC(=O)CN(C(C)=O)C2CCCCCC2)[C@@H](OS(=O)(=O)O)[C@H](OS(=O)(=O)O)[C@@H]1OS(=O)(=O)O
3.58 | 2.92 | 3.32 | CO[C@H]1O[C@H](CNC(=O)CN(C(C)=O)C2CCCCCCCCCCC2)[C@@H](OS(=O)(=O)O)[C@H](OS(=O)(=O)O)[C@@H]1OS(=O)(=O)O
3.61 | 3.00 | 3.27 | CCCCC1CCC(N(CC(=O)NC[C@H]2O[C@H](OC)[C@@H](OS(=O)(=O)O)[C@@H](OS(=O)(=O)O)[C@@H]2OS(=O)(=O)O)C(C)=O)CC1 (stereo not given in full)
4.43 | 4.34 | 3.37 | CO[C@H]1O[C@H](CNC(=O)CNC(=O)Cc2cccc(Cl)c2)[C@@H](OS(=O)(=O)O)[C@H](OS(=O)(=O)O)[C@@H]1OS(=O)(=O)O
4.02 | 3.55 | 3.62 | CO[C@H]1O[C@H](CNC(=O)CN(CCOS(=O)(=O)O)C(C)=O)[C@@H](OS(=O)(=O)O)[C@H](OS(=O)(=O)O)[C@@H]1OS(=O)(=O)O
3.76 | 3.29 |  | CCN(CC(=O)NC[C@H]1O[C@H](OC)[C@@H](OS(=O)(=O)O)[C@@H](OS(=O)(=O)O)[C@@H]1OS(=O)(=O)O)C(=O)COS(=O)(=O)O
3.47 | 3.68 | 3.54 | CCN(CC(=O)NC[C@H]1O[C@H](OC)[C@@H](OS(=O)(=O)O)[C@@H](OS(=O)(=O)O)[C@@H]1OS(=O)(=O)O)C(=O)CCC(=O)O
3.80 | 3.98 | 3.32 | CCN(CC(=O)NC[C@H]1O[C@H](OC)[C@@H](OS(=O)(=O)O)[C@@H](OS(=O)(=O)O)[C@@H]1OS(=O)(=O)O)C(=O)CCCCC(=O)O
3.95 | 3.26 | 3.62 | CCN(CC(=O)NC[C@H]1O[C@H](OC)[C@@H](OS(=O)(=O)O)[C@@H](OS(=O)(=O)O)[C@@H]1OS(=O)(=O)O)C(=O)CCCCCCCCCOS(=O)(=O)O
3.44 | 2.96 | 3.32 | CCN(CC(=O)NC[C@H]1O[C@H](OC)[C@@H](OS(=O)(=O)O)[C@@H](OS(=O)(=O)O)[C@@H]1OS(=O)(=O)O)C(=O)c1ccccc1
 | 3.22 |  | CCN(CC(=O)NC[C@H]1O[C@H](OC)[C@@H](OS(=O)(=O)O)[C@@H](OS(=O)(=O)O)[C@@H]1OS(=O)(=O)O)C(=O)CCc1ccccc1
3.30 | 4.09 | 3.40 | CCN(CC(=O)NC[C@H]1O[C@H](OC)[C@@H](OS(=O)(=O)O)[C@@H](OS(=O)(=O)O)[C@@H]1OS(=O)(=O)O)C(=O)CCCc1ccccc1
4.01 | 3.40 | 3.62 | CC(=O)N(CC(=O)NCCO[C@H]1O[C@H](COS(=O)(=O)O)[C@@H](OS(=O)(=O)O)[C@H](OS(=O)(=O)O)[C@@H]1OS(=O)(=O)O)c1ccccc1
4.60 | 4.12 | 3.54 | CC(=O)N(CC(=O)NCCO[C@H]1O[C@H](COS(=O)(=O)O)[C@@H](OS(=O)(=O)O)[C@H](OS(=O)(=O)O)[C@@H]1OS(=O)(=O)O)Cc1ccccc1
4.93 | 4.54 | 3.95 | CC(=O)N(CCc1ccccc1)CC(=O)NCCO[C@H]1O[C@H](COS(=O)(=O)O)[C@@H](OS(=O)(=O)O)[C@H](OS(=O)(=O)O)[C@@H]1OS(=O)(=O)O
3.77 | 4.04 | 3.08 | O=C(CNC(=O)Cc1cccc(Cl)c1)NCCO[C@H]1O[C@H](COS(=O)(=O)O)[C@@H](OS(=O)(=O)O)[C@H](OS(=O)(=O)O)[C@@H]1OS(=O)(=O)O
4.37 | 4.40 | 3.91 | CCN(CC(=O)NCCO[C@H]1O[C@H](COS(=O)(=O)O)[C@@H](OS(=O)(=O)O)[C@H](OS(=O)(=O)O)[C@@H]1OS(=O)(=O)O)C(=O)CCC(=O)O
4.36 | 4.09 | 3.73 | CCN(CC(=O)NCCO[C@H]1O[C@H](COS(=O)(=O)O)[C@@H](OS(=O)(=O)O)[C@H](OS(=O)(=O)O)[C@@H]1OS(=O)(=O)O)C(=O)CCCCC(=O)O
4.70 | 4.30 | 3.80 | CCN(CC(=O)NCCO[C@H]1O[C@H](COS(=O)(=O)O)[C@@H](OS(=O)(=O)O)[C@H](OS(=O)(=O)O)[C@@H]1OS(=O)(=O)O)C(=O)CCCCCCCCCOS(=O)(=O)O
3.46 | 3.20 | 3.68 | CO[C@H]1O[C@H](CN=[N+]=[N-])[C@@H](OS(=O)(=O)O)[C@H](OS(=O)(=O)O)[C@@H]1OS(=O)(=O)O
 | 3.70 |  | CO[C@H]1O[C@H](COS(=O)(=O)O)[C@@H](OS(=O)(=O)O)[C@H](OS(=O)(=O)O)[C@@H]1OS(=O)(=O)O
